In ChEMBL document CHEMBL1250500, “E-2-[3-(3,4-dichlorophenyl)-1-oxo-2-propenyl]-3-methylquinoxaline-1,4-dioxide: a lead antitubercular agent which alters mitochondrial respiration in rat liver” (Eur J Med Chem, 2010):
pIC50: −log10 of the molar value. Active and inactive are the calls of the source. No cut-off for these calls is given here.

Test system: Mycobacterium tuberculosis
Assay: Antitubercular activity against Mycobacterium tuberculosis H37Rv ATCC 27294 by microplate alamar blue assay
Type: functional, organism-based
Procedure, shortened: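 Broth microdilution in BACTEC 12B medium, with Alamar Blue read-out.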

SMILES	pIC50	IC90
COc1cc(/C=C/C(=O)c2c(C)[n+]([O-])c3ccccc3[n+]2[O-])cc(OC)c1OC	5.16	11.9 µM
Cc1c(C(=O)/C=C/c2ccc(Cl)cc2)[n+]([O-])c2ccccc2[n+]1[O-]	5.58	4.12 µM
CC(=O)c1c(C)[n+]([O-])c2ccccc2[n+]1[O-] [MEQUINDOX]	5.17	7.89 µM
COc1ccc(/C=C/C(=O)c2c(C)[n+]([O-])c3ccccc3[n+]2[O-])cc1	4.64	40.2 µM
Cc1c(C(=O)/C=C/c2ccccc2)[n+]([O-])c2ccccc2[n+]1[O-]	5.41	6.12 µM
Cc1c(C(=O)/C=C/c2ccc(Br)cc2)[n+]([O-])c2ccccc2[n+]1[O-]	5.43	> 250 µM
Cc1c(C(=O)/C=C/c2ccc(Cl)c(Cl)c2)[n+]([O-])c2ccccc2[n+]1[O-]	5.99	1.53 µM
Cc1ccc(/C=C/C(=O)c2c(C)[n+]([O-])c3ccccc3[n+]2[O-])cc1	5.25	9.44 µM
Cc1c(C(=O)/C=C/c2ccc([N+](=O)[O-])cc2)[n+]([O-])c2ccccc2[n+]1[O-]	< 3.60	> 250 µM
Cc1c(C(=O)/C=C/c2ccc3c(c2)OCO3)[n+]([O-])c2ccccc2[n+]1[O-]	4.71	35.8 µM
Cc1c(C(=O)/C=C/c2cccc([N+](=O)[O-])c2)[n+]([O-])c2ccccc2[n+]1[O-]	5.66	2.39 µM
Cc1c(C(=O)/C=C/c2ccc(F)cc2)[n+]([O-])c2ccccc2[n+]1[O-]	5.23	10.7 µM
COc1ccc(/C=C/C(=O)c2c(C)[n+]([O-])c3ccccc3[n+]2[O-])cc1OC	5.04	17.2 µM

Species: Rattus norvegicus
Assay: Induction of rat liver mitochondria respiration assessed as consumption of oxygen by polarography
Type: functional
Procedure, shortened: (§1)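 Liver mitochondria isolated from a rat anesthetized with isoflurane and decapitated. Oxygen consumption measured polarographically. Compounds tested at 1, 5 and 10 μM, added in 4 μL DMSO. A DMSO-only (4 μL) solvent control was run alongside.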

SMILES	Activity
Cc1c(C(=O)/C=C/c2ccc(Cl)c(Cl)c2)[n+]([O-])c2ccccc2[n+]1[O-]	Dose-dependent effect

Species: Rattus norvegicus
Assay: Induction of rat liver mitochondria respiration assessed as consumption of oxygen at 1 to 10 uM by polarography
Type: functional
Procedure, shortened: as §1

SMILES	Activity
CC(=O)c1c(C)[n+]([O-])c2ccccc2[n+]1[O-] [MEQUINDOX]	inactive
